Apaf-1 act: activates human Apaf-1 apoptosome; hit rate 0.31% among 330,000; AID 489031; activity change, negative = activation, % at 20 µM; Apaf-1 apoptosome caspase-3 activation, DEVD-Rh110 fluorescence; stronger effect = lower value;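 active = activity change at or below -40% at 20 µM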
Target sequence (O14727 whole entry, looked up): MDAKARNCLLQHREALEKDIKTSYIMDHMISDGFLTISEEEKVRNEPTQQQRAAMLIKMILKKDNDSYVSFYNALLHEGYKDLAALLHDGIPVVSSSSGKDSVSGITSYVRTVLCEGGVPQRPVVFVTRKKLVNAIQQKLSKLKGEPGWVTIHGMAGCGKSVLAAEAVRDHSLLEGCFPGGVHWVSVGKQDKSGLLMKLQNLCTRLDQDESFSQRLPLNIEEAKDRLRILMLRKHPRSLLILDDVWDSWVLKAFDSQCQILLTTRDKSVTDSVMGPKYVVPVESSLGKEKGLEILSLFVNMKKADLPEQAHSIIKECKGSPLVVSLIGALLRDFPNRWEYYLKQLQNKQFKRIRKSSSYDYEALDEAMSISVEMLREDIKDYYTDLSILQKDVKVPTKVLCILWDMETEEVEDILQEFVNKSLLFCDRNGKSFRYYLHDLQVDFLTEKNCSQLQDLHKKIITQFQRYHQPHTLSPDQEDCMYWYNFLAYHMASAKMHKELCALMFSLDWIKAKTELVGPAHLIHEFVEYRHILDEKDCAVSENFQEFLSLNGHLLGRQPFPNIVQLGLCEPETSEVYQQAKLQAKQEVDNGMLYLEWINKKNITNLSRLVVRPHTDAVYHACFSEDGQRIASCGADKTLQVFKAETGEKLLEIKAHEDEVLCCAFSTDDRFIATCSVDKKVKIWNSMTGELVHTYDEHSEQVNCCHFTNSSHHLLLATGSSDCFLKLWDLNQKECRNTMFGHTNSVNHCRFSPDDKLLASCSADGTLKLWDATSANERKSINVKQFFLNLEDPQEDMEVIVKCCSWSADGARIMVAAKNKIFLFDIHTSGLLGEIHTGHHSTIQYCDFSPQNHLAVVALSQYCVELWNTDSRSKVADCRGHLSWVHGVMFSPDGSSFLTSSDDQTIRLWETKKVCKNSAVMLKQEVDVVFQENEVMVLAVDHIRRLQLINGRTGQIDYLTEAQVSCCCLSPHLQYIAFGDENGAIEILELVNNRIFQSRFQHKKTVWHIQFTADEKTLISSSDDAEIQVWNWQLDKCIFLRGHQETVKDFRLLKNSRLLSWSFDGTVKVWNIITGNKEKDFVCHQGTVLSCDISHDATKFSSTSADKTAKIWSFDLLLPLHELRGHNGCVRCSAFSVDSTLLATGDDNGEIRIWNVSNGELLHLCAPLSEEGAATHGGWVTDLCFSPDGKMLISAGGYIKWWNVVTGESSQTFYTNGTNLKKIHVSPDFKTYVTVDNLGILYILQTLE
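Schedule: 30 min preincubation, 50 min reaction, room temperature / System: biochemical Apaf-1 apoptosome reconstitution / Medium: 20 mM HEPES pH 7.5 with CHAPS, BSA / Evaluation: Caspase-3 cleavage activity downstream of Apaf-1 activation / Detection: Caspase-3-released Rh110 fluorescence, 540 nm emission, 480 nm excitation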
Rh110 act interf: counter-screen for Apaf-1 activators: fluorescence interference | shares compounds with Apaf-1 act | Rh110 fluorescence interference, quenched caspase reaction, Ex480/Em540 | 980 tested, under 10 active | fluorescence interference (activity change), % at 20 µM, hits read low;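 active = mean activity change at or below -40% when tested at 20 µM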
Apaf-1 act conf2: Apaf-1 (human) activation, single-dose confirmed; shares compounds with Apaf-1 act; reconstituted apoptosome caspase-3 activity, DEVD-Rh110 fluorescence; stronger effect = lower value; activity change, negative = activation, % at 20 µM; hit rate 5% among 980; AID 504617;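 active = mean activity change at or below -40%, meaning activation of 40% or more, at 20 µM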
Numbers stand for hits. Only a sample is shown.

Results for O=c1cccccc1NCc1ccccc1 ?
Apaf-1 act: inactive

How did CCCCn1c(=O)[nH]c(=O)c2c1nc(-c1ccc([N+](=O)[O-])cc1)n2CC do in these assays?
Apaf-1 act: -45; Rh110 act interf: inactive; Apaf-1 act conf2: inactive

How did CC(C)(C)NC[C@H](O)COc1nsnc1N1CCOCC1 do in these assays?
Apaf-1 act: inactive

How did C=CCNC(=O)CN(c1cccc(Br)c1)S(C)(=O)=O do in these assays?
Apaf-1 act: -56; Rh110 act interf: inactive; Apaf-1 act conf2: inactive

How did CN1CCC[C@H]1c1cccnc1 do in these assays?
Apaf-1 act: inactive

How did Cc1onc(-c2ccccc2Cl)c1C(=O)N[C@@H]1C(=O)N2[C@@H]1SC(C)(C)[C@@H]2C(=O)O do in these assays?
Apaf-1 act: inactive

Results for C[C@H]1CN([C@@H](C)CO)C(=O)Cc2cc(NC(=O)CCC(F)(F)F)ccc2O[C@H]1CN(C)Cc1ccc(-c2ccccc2)cc1 ?
Apaf-1 act: inactive

How did CCNC(=S)SCCOc1ccc(C)cc1 do in these assays?
Apaf-1 act: -127; Rh110 act interf: inactive; Apaf-1 act conf2: inactive

How did Cc1cccc(C(=O)NC2C(=O)NNC2c2ccc(Cl)cc2)c1 (stereo unspecified) do in these assays?
Apaf-1 act: inactive

Results for O=C(NCCCN1CCc2ccccc2C1)C1CCN(c2nnc(-n3cccc3)s2)CC1 ?
Apaf-1 act: inactive

What do the screens show for `COc1ccc(CNCC(O)(c2ccc(Cl)cc2)c2ccc(Cl)cc2)cc1OC`?
Apaf-1 act: inactive

Results for CCN(CC(=O)NCc1cccs1)C(=O)CCCOc1ccc(C(C)(C)C)cc1 ?
Apaf-1 act: inactive

Results for CCOc1cccc(-c2cc(=O)[nH][nH]2)c1 ?
Apaf-1 act: inactive

Results for Cc1ccc(NC2=C/C(=N\S(=O)(=O)c3cccs3)c3ccccc3C2=O)c(C)c1 ?
Apaf-1 act: inactive

Results for Cc1ccc(N(CC(=O)N/N=C/c2ccc(OC3CSC3)cc2)S(=O)(=O)c2ccccc2)c(C)c1 ?
Apaf-1 act: inactive

Results for CN(CCO)c1nc(N)c2c(N)nc3c(c2c1C#N)CC(=O)N3C1CCCC1 ?
Apaf-1 act: inactive

Results for CCN(CC)CCOC(=O)c1ccc(N/C=C(/C#N)c2nc(-c3ccc(OC)c(OC)c3)cs2)cc1 ?
Apaf-1 act: inactive

Results for NC(=O)OCC(COC(N)=O)c1ccccc1 ?
Apaf-1 act: inactive

What do the screens show for `CC(=O)N1CCc2c(sc(NC(=O)C3CC3)c2-c2nc3ccccc3s2)C1`?
Apaf-1 act: inactive

Results for Oc1ccc(C=Nc2cccc3ccccc23)c(O)c1 ?
Apaf-1 act: inactive

How did CCOC(=O)c1c(NC(=O)c2ccno2)c2cc([N+](=O)[O-])ccc2n1C do in these assays?
Apaf-1 act: -45.2; Rh110 act interf: inactive; Apaf-1 act conf2: inactive

Results for COC(=O)CCC(=O)OC1(C)C(=O)C2=CN(CCc3ccccn3)C(c3ccc(OC)cc3)=CC2=C(Br)C1=O (stereo unspecified) ?
Apaf-1 act: inactive

Results for CCc1cccc2c(C#N)cn(CCOc3ccccc3OC)c12 ?
Apaf-1 act: -104; Rh110 act interf: inactive; Apaf-1 act conf2: inactive

Results for Cc1nnc(N=c2ssnc2Cl)o1 ?
Apaf-1 act: inactive

Results for O=C1Nc2ccc(S(=O)(=O)NCc3ccco3)c3cccc1c23 ?
Apaf-1 act: inactive

How did COc1ccc(-c2sc3ccccc3c2-c2ccc(OCCN(C)C)cc2)cc1 do in these assays?
Apaf-1 act: inactive

What do the screens show for `CCCCCCCCCCCCCCCCn1cc[n+](C)c1`?
Apaf-1 act: inactive

How did COc1cc([N+](=O)[O-])ccc1NC(=O)CN1CCc2cc(OC)c(OC)cc2C1 do in these assays?
Apaf-1 act: inactive

What do the screens show for `CN(C(=O)COC(=O)c1cc(S(=O)(=O)N2CCOCC2)c(Cl)cc1Cl)C1CCS(=O)(=O)C1` (stereo unspecified)?
Apaf-1 act: -156; Rh110 act interf: inactive; Apaf-1 act conf2: inactive

What do the screens show for `CC1CC(C)CN(CCCNC(=O)CN2C(=O)c3cccnc3Oc3ccc(Cl)cc32)C1` (stereo unspecified)?
Apaf-1 act: -148.2; Rh110 act interf: inactive; Apaf-1 act conf2: inactive

Results for COc1ccc(CCNC(=O)CSc2nnc(C(C)N(C)C)n2Cc2ccccc2)cc1OC (stereo unspecified) ?
Apaf-1 act: -60.4; Rh110 act interf: inactive; Apaf-1 act conf2: inactive

How did Cc1ccccc1N=Cc1cccc(O)c1O do in these assays?
Apaf-1 act: inactive

What do the screens show for `CCOC(=O)C1Nc2ccccc2C2C(O)C(O)CC12` (stereo unspecified)?
Apaf-1 act: inactive

What do the screens show for `COc1ccc(Cn2c(SCc3ccccc3C)nc3cc(OC)c(OC)cc3c2=N)cc1`?
Apaf-1 act: inactive

How did Cc1ccc(N(CC2=NCCN2)c2cccc(O)c2)cc1 do in these assays?
Apaf-1 act: inactive

How did O=C(O)c1cc([N+](=O)[O-])ccc1NCCc1ccccc1 do in these assays?
Apaf-1 act: -97.3; Rh110 act interf: inactive; Apaf-1 act conf2: inactive

Results for CC(=O)OCCCNc1cc(Sc2nc3ccccc3s2)c2nonc2c1[N+](=O)[O-] ?
Apaf-1 act: inactive

Results for Cc1ccc2nc(/C(C#N)=C\c3ccc(N4CCOCC4)o3)[nH]c2c1 ?
Apaf-1 act: inactive

How did Cc1sc2ncnc(N3CCC(C(=O)Nc4ccc(Cl)c(Cl)c4)CC3)c2c1C do in these assays?
Apaf-1 act: inactive

Results for CC(=O)N(Cc1ccc(F)cc1)C1=C(NCCc2ccccc2)C(=O)c2ccccc2C1=O ?
Apaf-1 act: inactive

What do the screens show for `CCc1nc2ccc(C(=O)N3CCN(c4ccccc4)CC3)cc2nc1CC`?
Apaf-1 act: -504.8; Rh110 act interf: inactive; Apaf-1 act conf2: inactive

How did CN1CCN(S(=O)(=O)c2ccc(N3CCN(C(c4ccccc4)c4ccccc4)CC3)nc2)CC1 do in these assays?
Apaf-1 act: -77.6; Rh110 act interf: inactive; Apaf-1 act conf2: inactive

How did Nc1ccc(C(=O)O)c(O)c1 do in these assays?
Apaf-1 act: inactive

What do the screens show for `COc1ccc(C2CC(c3ccc(OC)cc3)n3nc(NC(=O)c4ccco4)nc3N2)cc1` (stereo unspecified)?
Apaf-1 act: -330; Rh110 act interf: inactive; Apaf-1 act conf2: inactive

What do the screens show for `CC(C)n1ncc2c(C(=O)Nc3ccc(S(N)(=O)=O)cc3)cc(C3CC3)nc21`?
Apaf-1 act: inactive

What do the screens show for `COc1ccc(S(=O)(=O)/N=C2\C=C(Nc3ccc(O)cc3)C(=O)c3ccccc32)cc1`?
Apaf-1 act: inactive

What do the screens show for `CN(Cc1nccs1)C(=O)CC1C(=O)NCCN1Cc1ccc(-c2ccccc2)cc1` (stereo unspecified)?
Apaf-1 act: -330; Rh110 act interf: inactive; Apaf-1 act conf2: inactive

What do the screens show for `CCOc1ccc(-n2c(SCc3ccc([N+](=O)[O-])cc3)nnc2-c2ccc(OC)cc2)cc1`?
Apaf-1 act: -304; Rh110 act interf: inactive; Apaf-1 act conf2: inactive

Assay outcomes from PubChem.
